Measurements pooled from the literature.
Target: cAMP-dependent protein kinase catalytic subunit beta (PRKACB, Homo sapiens, UniProt P22694)

SMILES	assay	conditions	endpoint	value
C[C@H](c1ccnc(Nc2nc3ccc(-c4cc(N(C)C)ncn4)cc3[nH]2)c1)N1CCN(C(=O)CC(F)(F)F)CC1	cell-free assay, competition with immobilised ligand	0.1 µM	remaining binding	100%
Cc1sc(C(=O)NC2COC2)cc1-n1cc(NC(=O)Nc2c(F)cccc2Cl)cn1	enzyme activity, inhibitor	10 µM	remaining activity	104%
CN1CC(Oc2cnc(C#N)cc2-c2ccn3nc(NC(=O)C4CC4)cc3c2)C1	enzyme activity, inhibitor	1 µM	inhibition	-10%
O=C(Nc1cccnn1)N1CCC(=Cc2cccc(Oc3ccc(C(F)(F)F)cn3)c2)CC1	cell-free assay, competition with immobilised ligand	1 µM	remaining binding	100%
Cc1ccc(C(=O)Nc2ccc(CN3CCN(C)CC3)c(C(F)(F)F)c2)cc1C#Cc1cnc2cccnn12	enzyme activity, inhibitor	23.5 nM	remaining activity	83%
C[C@@H]1CN(c2cc(-c3nn(C)c4ccc(OC5(C)CC5)cc34)ncn2)C[C@H](C)O1	cell-free assay, competition with immobilised ligand	1 µM	remaining binding	100%
COc1cc(Cl)c(C(=O)N[C@@H](CN[C@H]2CC[C@@H](N)CC2)Cc2ccc(C#N)cc2)cc1-c1ccc(CN[C@H](C)c2ccc(C)cc2)o1	enzyme activity, inhibitor	1 µM	remaining activity	66%
O=C(Nc1cnn(-c2csc(C(=O)NC3COC3)c2)c1)Nc1ccccc1Cl	enzyme activity, inhibitor	5 µM	remaining activity	99%
Cn1cnc(Br)c1C1=CN(c2ncnc3[nH]cnc23)CCS1	enzyme activity, inhibitor, radiometric	50 nM	inhibition	18.7%
Cc1ccc(C(=O)NCc2ccsc2)cc1C#Cc1cn(C(C)C)c2ncnc(N)c12	enzyme activity, inhibitor	1 µM	activity vs control	111%
CC(C)(O)[C@H]1CC[C@H](Nc2ccc3ncc(-c4cccc(C(F)(F)F)c4)n3n2)CC1	enzyme activity, inhibitor	1 µM	remaining activity	97.7%
COc1cc(-c2cc(-c3ccc(N4CCNCC4)cc3)cnc2C)cc(OC)c1OC	enzyme activity, inhibitor	1 µM	inhibition	3%
Nc1ncnc2occ(-c3ccc(NC(=O)Nc4cc(C(F)(F)F)ccc4F)cc3)c12	enzyme activity, inhibitor	20 µM	remaining activity	22%
